ChEMBL document CHEMBL4831490, “Silyl resveratrol derivatives as potential therapeutic agents for neurodegenerative and neurological diseases” (Eur J Med Chem, 2021)
Values after ≈ are worked out from the molar mass of the structure shown. Active and inactive are the calls of the source. No cut-off for these calls is given here.

Legend:
SH-SY5Y [1] = assay: Neuroprotective activity against H2O2-induced oxidative stress in human SH-SY5Y cells assessed as increase in cell viability at 10 uM pretreated with H2O2 for 10 mins followed by compound treatment and measured after 24 hrs by MTT assay; type: functional, cell-based
SH-SY5Y [2] = assay: Cytotoxicity against human SH-SY5Y cells assessed as reduction in cell viability at 10 uM measured after 24 hrs by MTT assay relative to control; type: cell-based
How it was run: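 SH-SY5Y cells grown in DMEM-F12 with 10% iFBS on collagen-pretreated plates; 2 × 10⁴ cells per well, left 24 h before compound in DMSO (final 1% DMSO) at 1, 10 and 100 µM. Viability by MTT 24 h after addition; mean and SD of at least eight readings from various experiments.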

[3] = Toxicity in 3hpf zebrafish AB embryo assessed as LOAEL measured 96 hpf; parameters: species or system Danio rerio; conditions: in vivo, 96 h
How it was run: (§1)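 Zebrafish AB embryos collected at 3 hpf, 20 per well, in E3 medium with graded compound concentrations. Incubated 28.5 °C for 93 h further (to 96 hpf), mortality scored. NOEC/LOEC defined by mortality above 20%. Controls: 0.1% DMSO, three replicates; DEAB at 5 concentrations.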

Mus musculus [4] = assay: Immunosuppressive activity in MOG (35 to 55 residues)/pertussis toxin-induced experimental autoimmune encephalomyelitis C57BL/6 mouse model assessed as reduction in clinical scores at 20 mg/kg, ip starting from 20 days post disease progression and administered for 2 weeks; type: functional, organism-based
[5] = Stability of the compound in PBS buffer assessed as parent compound remaining measured after 72 hrs; type: physicochemical; conditions: read-out: Stability
How it was run: (§2)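 Compound incubated 72 h in PBS 1x (pH 7.4) or in SH-SY5Y culture medium; percentage of compound remaining determined.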

[6] = Stability of the compound in human SH-SY5Y cells assessed as parent compound remaining measured after 72 hrs; type: ADME; conditions: read-out: Stability; how it was run: as §2
Mus musculus [7] = assay: Neuroprotective activity in C57BL/6 mouse model of 3-NP-induced intoxication assessed as reduction in IL6 production at 20 mg/kg, ip by sandwich ELISA
[8] = Hydrolytic stability of the compound in mouse serum assessed as parent compound remaining measured after 1 hr; type: ADME, cell-free; conditions: read-out: Stability
How it was run: (§3)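 Hydrolytic stability measured in mouse serum at 1 h and 24 h.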

Mus musculus [9] = assay: Neuroprotective activity in C57BL/6 mouse model of 3-NP-induced intoxication assessed as reduction in truncal dystonia at 20 mg/kg, ip measured after 5 days relative to control; type: functional; parameters: scale not given: the % may be the effect or the level left; conditions: time 5 day, in the assay text read “overall motor score” for “truncal dystonia”
How it was run: (§4)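 C57BL/6 mice, 12 weeks old, n = 7 per group. 3-NP given i.p. twice daily, 10 h apart: 4 × 20, 4 × 40, 2 × 60 mg/kg (cumulative 360 mg/kg over 5 days). Compound 20 mg/kg i.p. in 13% hydroxypropyl-β-cyclodextrin with 2% Tween-80, given just before each morning 3-NP dose. Weight and motor scoring done before injections, last one 3 h after final 3-NP dose. Rotarod latency to fall read after the 360 mg/kg cumulative dose.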

[10] = Hydrolytic stability of the compound in mouse serum assessed as parent compound remaining measured after 24 hrs; type: ADME, cell-free; conditions: read-out: Stability; how it was run: as §3
[11] = Toxicity in 3hpf zebrafish AB embryo assessed as NOAEL measured 96 hpf; parameters: species or system Danio rerio; conditions: in vivo, 96 h; how it was run: as §1
[12] = Toxicity in 3hpf zebrafish AB embryo assessed as median lethal dose measured 96 hpf; parameters: species or system Danio rerio; conditions: in vivo
How it was run: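 AB zebrafish embryos collected 3 hpf, 20 per well in E3 medium with graded compound concentrations, kept at 28.5 °C to 96 hpf. LC50 was fitted as a sigmoid to mortality. NOEC/LOEC used >20% mortality as the effect. Negative control was 0.1% DMSO in triplicate; DEAB (0.1 µM–1 mM) served as positive control.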

Danio rerio = species on record: Danio rerio; assay: Neuroprotective activity against PTZ-induced neuronal damage in 5 dpf zebrafish AB larvae assessed as effect on AChE activity at 10 uM pretreated for 1 hr followed by removal of medium and subsequent addition of fresh medium containing PTZ and compounds measured after 6 hrs by Ellman's method; type: functional, organism-based; conditions: time 7.0 hrs
How it was run: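 Zebrafish AB larvae at 120 hpf, five per well, ten replicates, two independent experiments. Pretreated 1 h at 26 °C with compound (10 µM) in water with 0.1% DMSO, then after a media change kept 6 h at 26 °C with compound plus 5 mM PTZ. Physostigmine (20 µM) was the control inhibitor. Homogenate supernatant assayed by Ellman method; activity normalized to BCA protein, as % of control.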

Mus musculus [13] = assay: Neuroprotective activity in C57BL/6 mouse model of 3-NP-induced intoxication assessed as improvement in latency to fall at 20 mg/kg, ip by rotarod test relative to control; type: functional; how it was run: as §4
Mus musculus [14] = assay: Neuroprotective activity in C57BL/6 mouse model of 3-NP-induced intoxication assessed as effect on body weight at 20 mg/kg, ip measured after 5 days (91.4 %); type: functional; conditions: time 5 day; how it was run: as §4
Mus musculus [15] = assay: Antioxidant activity in C57BL/6 mouse model of 3-NP-induced oxidative stress assessed as increase in SOD2 mRNA expression at 20 mg/kg, ip by qRT-PCR method; type: functional, organism-based; how it was run: as §4
RAW264.7 [16] = assay: Antiinflammatory activity in mouse RAW 264.7 cells assessed as inhibition of LPS-induced nitric oxide production at 10 uM measured after 24 hrs by Griess reagent assay; type: functional, cell-based
How it was run: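 NO in 24 h culture supernatants of LPS-stimulated RAW 264.7 cells (compound 10 µM, LPS final 100 ng/mL) estimated indirectly as nitrite concentration.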

RAW264.7 [17] = assay: Antiinflammatory activity in mouse RAW 264.7 cells assessed as decrease in LPS-induced TNF-alpha production at 10 uM measured after 24 hrs by ELISA; type: functional, cell-based
How it was run: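 RAW 264.7 macrophages, 5 × 10⁵ per well, given compound at 10 µM then stimulated with LPS (final 100 ng/mL). TNF-α in supernatants after 24 h measured by ELISA with capture/biotinylated detection antibody pairs.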

[18] = Aqueous solubility of the compound; type: physicochemical
RAW264.7 [19] = assay: Antiinflammatory activity in mouse RAW 264.7 cells assessed as decrease in LPS-induced IL-6 production at 10 uM measured after 24 hrs by ELISA; type: functional, cell-based
How it was run: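 RAW 264.7 macrophages, 5 × 10⁵ per well, compound added then stimulated with LPS (final 100 ng/mL) or left unstimulated; IL-6 in supernatant measured after 24 h by sandwich ELISA with capture/biotinylated detection antibodies.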

SH-SY5Y [20] = assay: Neuroprotective activity against H2O2-induced oxidative stress in human SH-SY5Y cells assessed as increase in cell viability at 100 uM pretreated with H2O2 for 10 mins followed by compound treatment and measured after 24 hrs by MTT assay relative to control; type: functional

## CC(C)(C)[Si](C)(C)Oc1cc(O)cc(/C=C/c2ccc(O)cc2)c1
SH-SY5Y [1]
  Activity: Active
SH-SY5Y [2]
  Activity: > 50%

## CCCCCCCC(=O)OC[C@@H]1O[C@H](Oc2ccc(/C=C/c3cc(O[Si](C(C)C)(C(C)C)C(C)C)cc(O[Si](C(C)C)(C(C)C)C(C)C)c3)cc2)[C@@H](O)[C@H](O)[C@H]1O
[3]
  LOAEL: 1000 µM
Mus musculus [4]
  Activity: Active
[5]
  remaining at 72 h: > 80%
[6]
  remaining at 72 h: > 80%
Mus musculus [7]
  Activity: Active
[8]
  remaining at 1 h: 75%
Mus musculus [9]
  Activity: 26.5%
[10]
  remaining at 24 h: 15%
[11]
  NOAEL: 100 µM
[12]
  LC50 at 96 h: 407 µM
Danio rerio
  Activity: Active
Mus musculus [13]
  Activity: 10%
Mus musculus [14]
  Activity: 94.8%
Mus musculus [15]
  Activity: Active

## CC(C)[Si](Oc1ccc(/C=C/c2cc(O)cc(O)c2)cc1)(C(C)C)C(C)C
SH-SY5Y [1]
  Activity: Active
SH-SY5Y [2]
  Activity: > 50%

## CC(C)[Si](Oc1ccc(/C=C/c2cc(O[C@@H]3O[C@H](CO)[C@@H](O)[C@H](O)[C@H]3O)cc(O[Si](C(C)C)(C(C)C)C(C)C)c2)cc1)(C(C)C)C(C)C
[3]
  LOAEL: 1000 µM
[5]
  remaining at 72 h: > 80%
[6]
  remaining at 72 h: > 80%
[11]
  NOAEL: 1000 µM
[12]
  LC50 at 96 h: > 1000 µM

## CC[Si](CC)(CC)Oc1cc(/C=C/c2ccc(O)cc2)cc(O[Si](CC)(CC)CC)c1
[3]
  LOAEL: 1000 µM
RAW264.7 [16]
  inhibition: Active
RAW264.7 [17]
  Activity: Active
[11]
  NOAEL: 100 µM
[12]
  LC50 at 96 h: 475 µM
Danio rerio
  Activity: Active

## CC[Si](CC)(CC)Oc1ccc(/C=C/c2cc(O)cc(O)c2)cc1
RAW264.7 [17]
  Activity: Active

## CC(C)(C)[Si](C)(C)Oc1ccc(/C=C/c2cc(O)cc(O[Si](C)(C)C(C)(C)C)c2)cc1
RAW264.7 [17]
  Activity: Active
SH-SY5Y [1]
  Activity: Active

## CC(C)[Si](Oc1cc(O)cc(/C=C/c2ccc(O)cc2)c1)(C(C)C)C(C)C
SH-SY5Y [1]
  Activity: Active
SH-SY5Y [2]
  Activity: > 50%

## CCCC(=O)Oc1ccc(/C=C/c2cc(O[Si](CC)(CC)CC)cc(O[Si](CC)(CC)CC)c2)cc1
[3]
  LOAEL: 1000 µM
[11]
  NOAEL: 100 µM
[12]
  LC50 at 96 h: 407 µM

## CCCCCCCC(=O)OC[C@H]1O[C@@H](Oc2cc(O)cc(/C=C/c3ccc(O)cc3)c2)[C@H](O)[C@@H](O)[C@@H]1O
[3]
  LOAEL: 10 µM
RAW264.7 [17]
  Activity: Active
[11]
  NOAEL: 1 µM

## Oc1ccc(/C=C/c2cc(O)cc(O)c2)cc1 [RESVERATROL]
[18]
  solubility: 50 µg/mL (≈ 219 µM)
[3]
  LOAEL: > 1000 µM
[11]
  NOAEL: 1000 µM
[12]
  LC50 at 96 h: > 1000 µM
Danio rerio
  Activity: Active

## CCCCCCCC(=O)OC[C@H]1O[C@@H](Oc2cc(/C=C/c3ccc(O[Si](C(C)C)(C(C)C)C(C)C)cc3)cc(O[Si](C(C)C)(C(C)C)C(C)C)c2)[C@H](O)[C@@H](O)[C@@H]1O
[3]
  LOAEL: 1000 µM
[11]
  NOAEL: 100 µM
[12]
  LC50 at 96 h: 407 µM

## CCNC(=O)Oc1ccc(/C=C/c2cc(O[Si](C(C)C)(C(C)C)C(C)C)cc(O[Si](C(C)C)(C(C)C)C(C)C)c2)cc1
[3]
  LOAEL: 1000 µM
[11]
  NOAEL: 1000 µM

## CC[Si](CC)(CC)Oc1cc(O)cc(/C=C/c2ccc(O)cc2)c1
RAW264.7 [17]
  Activity: Active

## CC(C)[Si](Oc1cc(/C=C/c2ccc(O[C@H]3O[C@@H](CO)[C@H](O)[C@@H](O)[C@@H]3O)cc2)cc(O[Si](C(C)C)(C(C)C)C(C)C)c1)(C(C)C)C(C)C
[3]
  LOAEL: 1000 µM
[11]
  NOAEL: 1000 µM
[12]
  LC50 at 96 h: > 1000 µM

## CC(C)(C)[Si](C)(C)Oc1cc(/C=C/c2ccc(O)cc2)cc(O[Si](C)(C)C(C)(C)C)c1
RAW264.7 [17]
  Activity: Active
SH-SY5Y [1]
  Activity: Active

## CC[Si](CC)(CC)Oc1ccc(/C=C/c2cc(O)cc(O[Si](CC)(CC)CC)c2)cc1
[3]
  LOAEL: 1000 µM
RAW264.7 [17]
  Activity: Active
[11]
  NOAEL: 100 µM
SH-SY5Y [1]
  Activity: Active
[12]
  LC50 at 96 h: 380 µM
Danio rerio
  Activity: Active

## CC(C)[Si](Oc1ccc(/C=C/c2cc(O)cc(O[Si](C(C)C)(C(C)C)C(C)C)c2)cc1)(C(C)C)C(C)C
[3]
  LOAEL: 1000 µM
RAW264.7 [19]
  Activity: Active
RAW264.7 [17]
  Activity: Active
[11]
  NOAEL: > 1000 µM
SH-SY5Y [1]
  Activity: Active
[12]
  LC50 at 96 h: > 1000 µM

## CC(C)[Si](Oc1cc(/C=C/c2ccc(O)cc2)cc(O[Si](C(C)C)(C(C)C)C(C)C)c1)(C(C)C)C(C)C
RAW264.7 [19]
  Activity: Active
[5]
  remaining at 72 h: > 80%
[6]
  remaining at 72 h: > 80%
SH-SY5Y [20]
  Activity: 100%
SH-SY5Y [1]
  Activity: Active
Danio rerio
  Activity: Active
